The values that follow come from the EternaBench riboswitch data.

This data set has as its system MS2 coat protein. The data set is described as follows: apparent Kd, MS2 coat protein; higher = weaker binding; RNA-MaP array; FMN 200 µM where present. In short, it runs like this:
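Binding was read on Illumina sequencing-chip clusters where stalled E. coli RNA polymerase had transcribed each design. A titration of SNAP-549-labelled MS2 coat protein began at 0.7 or 1.5 nM and doubled to 3 µM, once without ligand and once with constant ligand, in 100 mM Tris-HCl pH 7.5, 80 mM KCl, 4 mM MgCl2, BSA, DTT, yeast tRNA and Tween-20. The apparent Kd is the median of filtered per-cluster binding-curve fits, based on green signal normalised to red-channel RNA signal and control-cluster median Fmax.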

Setting [1] is: designed as: OFF switch for flavin mononucleotide, no ligand.
The mark [2] stands for this setting: ligand present: flavin mononucleotide, designed as: OFF switch for flavin mononucleotide.
Where [3] appears, read: designed as: ON switch for flavin mononucleotide, no ligand.
Setting [4] is: ligand present: flavin mononucleotide, designed as: ON switch for flavin mononucleotide.

Take “GGAUCUUGGGUCAGGAUAUGCUGACAGCCAUGUCAGCAGAAGGGACAUGAGGAUCACCCAUGUGCUCGGUUUUG”: the apparent Kd (in general, a dissociation constant that holds for the conditions of the assay) by setting is: under setting [1], 10.3 nM; under setting [2], 18.1 nM.
The like results for “ACAUUAGUAUCACAUGUAUUACAUGAGGAUCACCCAUGUUACUAGGAUAUGUAUUAGAAUUUACAACAGAAGGAGUUAAUUUGU” were, in that order, 7.52 nM and 7.7 nM.
In the case of “GCCAUCGUACGAGGAUAUGGCACCGAAACGGUGCCAGAAGGCGUGUCAAUAGACAUGAGGAUCACCCAUGUAUUAUCGAUGGCA”, the “apparent Kd” value reads like this: under setting [3], 23.2 nM; under setting [4], 17.6 nM.
For “GUGCACACUCGAGGAUAUCGGAGUUUUUUUCUUCGAGAAGGCGAUUCGUGCCGUGUUAUUUUGGACAUGAGGAUCACCCAUGUG”, in that order: 79.9 nM and 34.4 nM.
On to “UUGGACGUCGUAGGAUAUGUACGAUAUUCCUACAUGAGGAUCACCCAUGUUGACAUGGAAGAAGGACAGAAGGACGAUGUCCAU”, for which the “apparent Kd” value runs as follows: under setting [3], 5.5 nM; under setting [4], 4.87 nM.
On to “UUUUAACAUGAGGAUCACCCAUGUGAGGAUAUCGAAAUUUAUAUUUAUAUUUAUUAAACGAGAAGGCACAUUUU”, for which the “apparent Kd” value runs as follows: under setting [1], 70.2 nM; under setting [2], 100 nM.
Turning to “AUUGUUUAUGUAGGAUAUGCCUGGCGUGCCUUCGCAGAAGGACAUGAGGAUCACCCAUGUAUUGCGGUCUGCGUUCAGAUCGCA”, the “apparent Kd” value runs as follows: under setting [1], 53.3 nM; under setting [2], 67.2 nM.
For “UGUGGUGAAGUAGGAUAUCAACACACAUGAGGAUCACCCAUGUUAGAUGUGGAUGUUGUAUGUUAUGAGAAGGACUUCGGUGCG”, in that order: 23.6 nM and 89 nM.
Consider “AAAACAUGAGGAUCACCCAUGUAAAGAACGGUUAAUAGAUGUGAGGAUAUACUAGAAUUUAGGUAGUAGAAGGCACUGGGUACA”, for which the “apparent Kd” value runs as follows: under setting [3], 21.7 nM; under setting [4], 23.4 nM.
The like results for “UUGGACGUCGUAGGAUAUGUAGGAUAUUCCUACAUGAGGAUCACCCAUGUCGACAUGGAAGAAGGACAGAAGGACGAUGUCCAU” were, in that order, 238 nM and 4.22 nM.
For “GCCGGGCGAGGAUAUACAUGAGGAUCACCCAUGUAGAUCCUCCGGCGAAAGCCGGGUUGUAGAAGGCGCCCGGC”, the “apparent Kd” value by setting is: under setting [1], 14.9 nM; under setting [2], 25.7 nM.
Regarding “GGGUACAUCGGAGGAUAUCAUGUAAAUACAUGAGGAUCACCCAUGUCGAUUGAGACAUCGGAGAUUGAGAAGGCCGAUGUACCG”, the “apparent Kd” value runs as follows: under setting [3], 74.5 nM; under setting [4], 534 nM.
Turning to “GGACGUCCCAUUAACAUGAGGAUCACCCAUGUCAAAAGACAUGAGGAUAUGCAUCCUAAUUGGAUGCAGAAGGCAUGGACGUCC”, the “apparent Kd” value runs as follows: under setting [3], 1180 nM; under setting [4], 87.3 nM.
For the sequence “UGAAACUACGAGAAGGACAUGUGGUCCUUCAGUUACAUGAGGAUCACCCAUGUAGGAUAUCGUAGUUUCAGGAUCGUGAGAUCA”, the “apparent Kd” value under setting [1] is 34.7 nM and the “apparent Kd” value under setting [2] is 14.6 nM.
For “CCAUGCGGAUGAGGAUAUUCAUCUAUGAGGAUAGAAGAAGGCAUACAUGAGGAUCACCCAUGUAUACGCAUGAGGAUCCCUUAC”, in that order: 24 nM and 26 nM.
Take “CACCGGUGUACAGGAUAUGCAUCUACGUGGGCUGCAGAAGGGUACAUGAGGAUCACCCAUGUCAACGAAUCCUCAAAUUAGCGA”: the “apparent Kd” value runs as follows: under setting [1], 1030 nM; under setting [2], 1130 nM.
In the case of “GUAGCAUACCAAGGAUAUUUAGGACUUUGAUAGACAUGAGGAUCACCCAUGUGGCGUUAGUCACGGGAGAAGGUGGUAUGCUAC”, the “apparent Kd” value under setting [3] is 63.5 nM and the “apparent Kd” value under setting [4] was determined as 16.9 nM.
For the sequence “GAGCGAAAGCUCAAUGUCGAUAGCAGAAGGACAUGUAAAACCAUGAAAACAUGAGGAUCACCCAUGUAGGAUAUGCUAUCGACU”, the “apparent Kd” value turned out to be 9.7 nM under setting [1] and 95.8 nM under setting [2].
For “AUUAUUAAAGUGAGGAUAUCUAGAGCUGCGGCUCUAGAGAAGGCACAUGAGGAUCACCCAUGUCUCAAUUAUUA”, in that order: 18.7 nM and 54.4 nM.
For “CUCCGGCGUGUAGGAUAUGGAUCCGAUUAGGAUCCAGAAGGACAUGAGGAUCACCCAUGUACAUGUAAACAGUCAUCACCGGAA”, the “apparent Kd” value reads like this: under setting [1], 7.61 nM; under setting [2], 18.8 nM.
The like results for “UGAUAGGACAGAGGAUAUACCGAUAGGAUCUACUAUCGAACAAUUCUCACAUGAGGAUCACCCAUGUAGAAGGCUGUCCUAUCU” were, in that order, 15.8 nM and 30.2 nM.
On to “AAGAUGUAAGGAUAUGCUGCUCGUCACAAAAGUGAUGAGUAGCAGAAGGUACAUGAGGAUCACCCAUGUAGAGA”, for which the “apparent Kd” value reads like this: under setting [1], 31.4 nM; under setting [2], 55.7 nM.
For the sequence “GGCGGUUUACAAGGAUAUUAGAAACAGACCAAAUAAGAAGGUGUUAUCUGGCAAUGCGAAAGCAGACAUGAGGAUCACCCAUGU”, the “apparent Kd” value under setting [3] is 58.3 nM and the “apparent Kd” value under setting [4] was determined as 57.1 nM.
Consider “CCUAGUUGGUAAGGAUAUCCUACACUGUUCUGACCCGUGCAAGCUACAUGAGGAUCACCCAUGUAGGAGAAGGUGCGUCAACGC”, for which the “apparent Kd” value runs as follows: under setting [1], 9.11 nM; under setting [2], 9.13 nM.
For “AGACAGAUCGAGAAGGGAACAUGAGGAUCACCCAUGUGGAAGACUUGAUGUUCAGGAUAUCGAAAGCCUGAGUUAGAUGAAUUG”, in that order: 26.5 nM and 115 nM.
Turning to “UUUACGAAAGUCGAACGAUGUAGCAGAAGGACAUGAGGAUCACCCAUGUCAGCUGUAACAGCCAUGUAGGAUAUGCUACAUCCC”, the “apparent Kd” value is, setting by setting: under setting [1], 5.24 nM; under setting [2], 6.49 nM.
For “GGAAAUCAUGUAGGAUAUGCAUGGCGAAGCUACGCAGAAGGACAUGAGGAUCACCCAUGUUAUAGCUACCAAGUUAGGUGGCAA”, in that order: 139 nM and 144 nM.
“UAUAUUAUUAUAGGAUAUGGAUAUGAUGCAUAUCCAGAAGGGUGAUUAUAAUAUAUUCUGUACAUGAGGAUCACCCAUGUUUAU”: the “apparent Kd” value runs as follows: under setting [3], 258 nM; under setting [4], 75.9 nM.
With “ACUGCAUAGGCAGGAUAUGCAAUAAUUCGAAUAAAAUAUAACGAAUUAACAUGAGGAUCACCCAUGUAGAAGGGCCUGUGCAGU”, the “apparent Kd” value under setting [1] turned out to be 6.46 nM and the “apparent Kd” value under setting [2] stood at 5.46 nM.
The like results for “GCAAGGCAUGUAGGAUAUCGAGCUCAAAGAGCUCGAGAAGGACAUGAGGAUCACCCAUGUGCUCACAGACAGUGAGCGCCAUGC” were, in that order, 35.4 nM and 114 nM.
Take “AUAUGAGCUAUGGAGGAUAUCCAUAACAAGACAUGAGGAUCACCCAUGUAAUCAAAACAAUAAUGGGAGAAGGCCAUAGCUCAAU”: the “apparent Kd” value was found to be 67.8 nM under setting [3] and 76.5 nM under setting [4].
In the case of “AUAUAGUCAGGAUAUCGAAGUGUGUGUUGGUUUGUAAUUUACGAGAAGGGACAUGAGGAUCACCCAUGUAGGAA”, the “apparent Kd” value reads like this: under setting [1], 40.1 nM; under setting [2], 34.9 nM.
For “UGUGUCUGUAGAGGAUAUCCGGGCGUUCGGCUAGGAGAAGGCUGCAACACAUGAGGAUCACCCAUGUAGGUUGUGUCUCCCUAC”, in that order: 9.9 nM and 29.7 nM.
The like results for “GUAGUGUAGUGAGGAUAUACGAGAUCGAUAGAUCGGCGAUCCAUUUAUACAUGAGGAUCACCCAUGUAGAAGGCACUUCACUAC” were, in that order, 6.17 nM and 51 nM.
For “AAAAUACAUGAGGAUCACCCAUGUCAGGAUAUGCUAAAAAAAAAAUUAAAAAAAAAAUGUAGAAGGGACUAAAA”, in that order: 99 nM and 106 nM.
For “ACAUGAGGAUCACCCAUGUAUUACAUGGUUAUGUUUAUUAACAGAAGGCGAAAUUACCACUUGAUCGAGGAUAUGUAUUCAAUU”, the “apparent Kd” value worked out at 73 nM under setting [1] and 59.7 nM under setting [2].
For “UCAUGGUAGCAGGAUAUGCUUGUAAUUUUUUAUGCAGAAGGGCUUACAUGAGGAUCACCCAUGUGUUAGGUCUA”, in that order: 43.4 nM and 66.2 nM.
Consider “AGCUAGUCAGGAUAUACGUAAAUGUCGAAAGACGUAUUGGGACAUGAGGAUCACCCAUGUAGAAGGGACUAGCA”, for which the “apparent Kd” value is 27.2 nM under setting [1] and 108 nM under setting [2].
“AAAAAGUUAGGAUAUACAUGAGGAUCACCCAUGUACAUAUAUGGAGAAAAAAACAGUAGUAGAAGGGACAAAAA”: the “apparent Kd” value runs as follows: under setting [1], 25.6 nM; under setting [2], 35.1 nM.
Regarding “CAGGUUAGAGGAUAUACGUAGGUACAGAUCUGUGUGUUUCUACAUGAGGAUCACCCAUGUAGAAGGCUAUCCUG”, the “apparent Kd” value is, setting by setting: under setting [1], 25.6 nM; under setting [2], 20 nM.
For “CUGGUGUGAGGAUAUCAAAGACCUCGGGAUAGUACCGAGGAUGAGAAGGCACAUGAGGAUCACCCAUGUAACAA”, in that order: 21.2 nM and 35.4 nM.
The like results for “AGCAUGCUAGGAUAUACGGGACAUUAGGGUUCGUUGUGUGGACAUGAGGAUCACCCAUGUAGAAGGAGCGUGCA” were, in that order, 86.6 nM and 374 nM.
For “UGUCGGAGCAGAGGAUAUUACAUGAGGAUCACCCAUGUAUGAACCAAUAGCUGGAAACAGCAAUGAAAGAAGGCUGCUCCGACA”, in that order: 5.38 nM and 5.13 nM.
Take “GCGUUGUACGAGAAGGCCAAUACAUGAGGAUCACCCAUGUUAAGUUGUUUUGGAGGAUAUCGAUCACUUACAAUAAUGCAACGC”: the “apparent Kd” value is, setting by setting: under setting [1], 7.23 nM; under setting [2], 6.31 nM.
For “AGCUGGUGACAGCAUCGAGCUUAACAUGAGGAUCACCCAUGUAGAAGGCUGUACGGUUACCGUACAGAGGAUAUACAUAGCUCG”, in that order: 6.79 nM and 7.04 nM.
Turning to “CCUAUACAUGAGGAUCACCCAUGUCAGGAUAUAGAAAGCCGCGGAAUAGGCCGCGGCACUAGAAGGGACUGGCU”, the “apparent Kd” value turned out to be 27.5 nM under setting [1] and 40.5 nM under setting [2].
“CGACCCUAAACGAAAUUAUGCAGUCAGGAUAUACAUGAGGAUCACCCAUGUGCGUACCAACUCGUGUAGAAGGGACUUUUAGGG”: the “apparent Kd” value was determined as 24.7 nM under setting [1] and 84.6 nM under setting [2].
Regarding “GGUUCCAACACAGGAUAUGCUAUCCUUUGGGUAGCAGAAGGGUGAAACAUGAGGAUCACCCAUGUGGAGCCAGGGCGUGAGCCC”, the “apparent Kd” value stood at 593 nM under setting [3] and 63.1 nM under setting [4].
